Experimental data: ChEMBL document CHEMBL1141119, “Synthesis and pharmacological evaluation of 1H-imidazoles as ligands for the estrogen receptor and cytotoxic inhibitors of the cyclooxygenase” (J Med Chem, 2005)

Legend:
[1] = target: Prostaglandin G/H synthase 1 (Ovis aries) (UniProt P05979); experiment: Inhibitory concentration against ovine cyclooxygenase-1 evaluated by enzyme linked immunosorbent assay
[2] = test system: MCF7; experiment: Effective concentration against human ER positive MCF-7 breast cancer cell line evaluated by luciferase assay; type: functional, cell-based
In short: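 ER-positive MCF-7 cells stably transfected with the ERE_wtc-luc reporter plasmid (MCF-7 2a). Cells were exposed to the compound over a concentration range. ER binding to the estrogen response element drives luciferase expression, which was measured to build concentration–activation curves relative to estradiol. EC50 was taken from these curves.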

[3] = test system: MCF7; experiment: Treatment upon control (T/C) against hormone dependent MCF-7 breast cancer cells at 10 uM concentration; details: Homo sapiens

IC50 [1] | SMILES | EC50 [2] | T/C at 10 µM [3]
> 200 µM | CCc1c(-c2ccc(O)cc2)nc(-c2ccc(O)cc2)n1-c1ccc(O)cc1 | 77 nM | –
8.4 µM | Oc1ccc(-c2nc(-c3ccc(O)cc3Cl)cn2-c2ccc(O)cc2)cc1 | – | 50%
8.4 µM | Oc1ccc(-n2cc(-c3ccc(O)cc3Cl)nc2-c2ccc(O)cc2Cl)cc1 | – | 0%
12.2 µM | Oc1ccc(-c2cn(-c3ccc(O)cc3)c(-c3ccc(O)cc3)n2)cc1 | – | –
– | C[C@]12CC[C@@H]3c4ccc(O)cc4CC[C@H]3[C@@H]1CC[C@@H]2O [ESTRADIOL] | 0.08 nM | –
